ChEMBL document CHEMBL6134765, “Rapid identification of novel indolylarylsulfone derivatives as potent HIV-1 NNRTIs via miniaturized CuAAC click-chemistry-based combinatorial libraries” (RSC Med Chem, 2025)

Assays:
[1] = molecular target: Human immunodeficiency virus type 1 reverse transcriptase (Human immunodeficiency virus 1) (UniProt Q72547); assay: Inhibition of recombinant HIV-1 reverse transcriptase at 0.66 mM incubated for 1 hr by ELISA relative to control
Summary of the method: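 Each library compound was tested directly as the crude click mixture (diluted in DMSO to 2 mM per well) against HIV-1 RT at 0.66 mM, using an ELISA-based RT kit following the kit protocol. Blank controls held DMSO, TBTA, CuSO4·5H2O and sodium ascorbate. Inhibition is expressed as a percentage.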

[2] = system: Human immunodeficiency virus 1; assay: Antiviral activity against wild-type HIV-1 IIIB infected in human MT4 cells incubated for 5 days by spectrophometry based MTT assay; format: functional, organism-based; settings: Human immunodeficiency virus 1, IIIB, MT4, 120 h
Summary of the method: (§1)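 MTT protection assay in MT-4 cells infected with HIV-1 IIIB or HIV-2 ROD. EC50 is the compound concentration giving 50% protection of the cultures against virus-induced cytotoxicity.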

[3] = system: Human immunodeficiency virus 2; assay: Antiviral activity against HIV-2 ROD infected in human MT4 cells incubated for 5 days by spectrophotometry based MTT assay; format: functional, organism-based; settings: Human immunodeficiency virus 2, ROD, MT4, 120 h; summary of the method: as §1
[4] = Cytotoxicity against human MT4 cells assessed as reduction in cell viability incubated for 5 days by MTT assay; format: toxicity, cell-based; settings: time 5 day
Summary of the method: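 Mock-infected MT-4 cultures were read by MTT for cell viability. CC50 is the concentration that reduces viability by 50%.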

[5] = Selectivity index, ratio of CC50 for cytotoxicity against human MT4 cells to EC50 for antiviral activity against wild-type HIV-1 IIIB infected in human MT4 cells; format: toxicity, cell-based; settings: read-out: Ratio CC50/EC50
Summary of the method: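 Selectivity index is calculated as CC50 (mock-infected MT-4, MTT) divided by EC50 (HIV-1 IIIB protection of MT-4, MTT).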

[6] = system: Human immunodeficiency virus 1; assay: Antiviral activity against HIV-1 harboring L100I mutant infected in human MT4 cells assessed as inhibition of virus induced cytotoxicity incubated for 5 days by spectrophometry based MTT assay; format: functional, organism-based; settings: Human immunodeficiency virus 1, MT4, 120 h
Summary of the method: (§2)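 MT-4 cells (from Dr. N. Yamamoto, Yamaguchi University) infected with single-mutant (L100I, K103N, Y181C, Y188L, E138K) or double-mutant (F227L/V106A; RES056 = K103N/Y181C) HIV-1 strains. Protection against virus-induced cytotoxicity was read by the MTT method. EC50 is the concentration giving 50% protection of the cell cultures.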

[7] = system: Human immunodeficiency virus 1; assay: Antiviral activity against HIV-1 harboring K103N mutant infected in human MT4 cells assessed as inhibition of virus induced cytotoxicity incubated for 5 days by spectrophometry based MTT assay; format: functional, organism-based; settings: Human immunodeficiency virus 1, MT4, 120 h; summary of the method: as §2
[8] = system: Human immunodeficiency virus 1; assay: Antiviral activity against HIV-1 harboring Y181C mutant infected in human MT4 cells assessed as inhibition of virus induced cytotoxicity incubated for 5 days by spectrophometry based MTT assay; format: functional, organism-based; settings: Human immunodeficiency virus 1, MT4, 120 h; summary of the method: as §2
[9] = system: Human immunodeficiency virus 1; assay: Antiviral activity against HIV-1 harboring Y188L mutant infected in human MT4 cells assessed as inhibition of virus induced cytotoxicity incubated for 5 days by spectrophometry based MTT assay; format: functional, organism-based; settings: Human immunodeficiency virus 1, MT4, 120 h; summary of the method: as §2
[10] = system: Human immunodeficiency virus 1; assay: Antiviral activity against HIV-1 harboring E138K mutant infected in human MT4 cells assessed as inhibition of virus induced cytotoxicity incubated for 5 days by spectrophometry based MTT assay; format: functional, organism-based; settings: Human immunodeficiency virus 1, MT4, 120 h; summary of the method: as §2
[11] = system: Human immunodeficiency virus 1; assay: Antiviral activity against HIV-1 harboring F227L/V106A double mutant infected in human MT4 cells assessed as inhibition of virus induced cytotoxicity incubated for 5 days by spectrophometry based MTT assay; format: functional, organism-based; settings: Human immunodeficiency virus 1, MT4, 120 h; summary of the method: as §2
[12] = system: Human immunodeficiency virus 1; assay: Antiviral activity against HIV-1 harboring RES056 mutant infected in human MT4 cells assessed as inhibition of virus induced cytotoxicity incubated for 5 days by spectrophometry based MTT assay; format: functional, organism-based; settings: Human immunodeficiency virus 1, MT4, 120 h; summary of the method: as §2

## Cc1cc(C)cc(S(=O)(=O)c2c(C(=O)NCc3cn(Cc4cccc5ccccc45)nn3)[nH]c3ccc(Cl)cc23)c1
[1]
  inhibition: > 85%
[2]
  EC50: 0.061 µM
[3]
  EC50: > 214 µM
[4]
  CC50 at 120 h: > 214 µM
[5]
  selectivity ratio: > 3510
[6]
  EC50: 0.3 µM
[7]
  EC50: 0.7 µM
[8]
  EC50: 0.62 µM
[9]
  EC50: 25 µM
[10]
  EC50: 0.24 µM
[11]
  EC50: 1.99 µM
[12]
  EC50: 113 µM

## Cc1cc(C)cc(S(=O)(=O)c2c(C(=O)NCc3cn(Cc4cccc([N+](=O)[O-])c4)nn3)[nH]c3ccc(Cl)cc23)c1
[1]
  inhibition: > 85%
[2]
  EC50: 0.23 µM
[3]
  EC50: > 216 µM
[4]
  CC50 at 120 h: > 216 µM
[5]
  selectivity ratio: > 939
[6]
  EC50: 1.9 µM
[7]
  EC50: 2.84 µM
[8]
  EC50: 3.04 µM
[9]
  EC50: 152 µM
[10]
  EC50: 1.3 µM
[11]
  EC50: 9.41 µM
[12]
  EC50: > 216 µM

## Cc1cc(C)cc(S(=O)(=O)c2c(C(=O)NCc3cn(CCc4ccccc4)nn3)[nH]c3ccc(Cl)cc23)c1
[1]
  inhibition: > 85%
[2]
  EC50: 0.15 µM
[3]
  EC50: > 4.69 µM
[4]
  CC50 at 120 h: 162 µM
[5]
  selectivity ratio: 1080
[6]
  EC50: 1 µM
[7]
  EC50: 0.54 µM
[8]
  EC50: 2.51 µM
[9]
  EC50: > 162 µM
[10]
  EC50: 0.87 µM
[11]
  EC50: 4.33 µM
[12]
  EC50: > 4.69 µM

## Cc1cc(C)cc(S(=O)(=O)c2c(C(=O)NCc3cn(Cc4ccccc4[N+](=O)[O-])nn3)[nH]c3ccc(Cl)cc23)c1
[1]
  inhibition: > 85%
[2]
  EC50: 0.024 µM
[3]
  EC50: > 216 µM
[4]
  CC50 at 120 h: > 216 µM
[5]
  selectivity ratio: > 9120
[6]
  EC50: 0.15 µM
[7]
  EC50: 0.51 µM
[8]
  EC50: 0.29 µM
[9]
  EC50: 20.8 µM
[10]
  EC50: 0.15 µM
[11]
  EC50: 1.56 µM
[12]
  EC50: > 194 µM

## Cc1cc(C)cc(S(=O)(=O)c2c(C(=O)NCc3cn(CC(=O)Nc4ccc(F)cc4)nn3)[nH]c3ccc(Cl)cc23)c1
[1]
  inhibition: > 85%
[2]
  EC50: 0.087 µM
[3]
  EC50: > 16.2 µM
[4]
  CC50 at 120 h: 16.2 µM
[5]
  selectivity ratio: 188
[6]
  EC50: 0.53 µM
[7]
  EC50: 2.78 µM
[8]
  EC50: 1.07 µM
[9]
  EC50: 14.1 µM
[10]
  EC50: 0.56 µM
[11]
  EC50: 5.09 µM
[12]
  EC50: > 16.2 µM
